Published values gathered from unrelated publications.
Lines come from different studies, so protocols differ.
Target: Protein kinase C epsilon type (PRKCE, Homo sapiens, UniProt Q02156)
Residues used in one study (Q02156 1-737): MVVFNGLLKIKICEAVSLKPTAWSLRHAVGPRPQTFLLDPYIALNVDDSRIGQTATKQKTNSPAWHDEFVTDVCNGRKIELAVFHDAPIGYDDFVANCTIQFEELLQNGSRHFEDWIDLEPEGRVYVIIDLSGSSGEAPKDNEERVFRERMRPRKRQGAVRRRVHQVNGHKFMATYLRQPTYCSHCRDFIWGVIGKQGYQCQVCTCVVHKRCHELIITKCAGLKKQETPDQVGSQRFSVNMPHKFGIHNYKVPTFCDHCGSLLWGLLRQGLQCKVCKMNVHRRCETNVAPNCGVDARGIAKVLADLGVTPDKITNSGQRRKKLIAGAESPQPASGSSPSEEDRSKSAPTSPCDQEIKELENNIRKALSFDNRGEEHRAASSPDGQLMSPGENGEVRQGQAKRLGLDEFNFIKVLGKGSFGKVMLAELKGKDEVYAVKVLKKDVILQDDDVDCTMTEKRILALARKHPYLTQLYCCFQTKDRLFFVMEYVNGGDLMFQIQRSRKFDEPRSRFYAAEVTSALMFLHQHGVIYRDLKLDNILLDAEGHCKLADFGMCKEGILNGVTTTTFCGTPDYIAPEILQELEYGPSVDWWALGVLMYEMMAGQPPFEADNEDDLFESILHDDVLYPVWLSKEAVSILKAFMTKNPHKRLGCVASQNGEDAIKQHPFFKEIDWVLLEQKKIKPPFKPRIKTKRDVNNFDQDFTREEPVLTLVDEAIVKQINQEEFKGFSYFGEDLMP

SMILES | assay | conditions | remaining binding
COc1cc(-c2cn(C3CCc4c(F)cccc4N(CC(F)(F)F)C3=O)nn2)ccc1-n1cnc(C)c1 (centres unmarked) | cell-free assay, competition with immobilised ligand | 1 µM | 100%
O=C(Nc1c[nH]nc1C(=O)NC1CCNCC1)c1cc(F)cc(F)c1 | binding, competition with immobilised ligand | 1 µM | 70%
CN(C)c1nccc(-c2cnn3ncccc23)n1 | binding | 1 µM | 100%
C=CC(=O)N1CCC(C(=O)NCC(=O)N2CCN(c3nc(-c4cnc(N)nc4C(F)F)nc(N4CCOCC4)n3)CC2)CC1 | binding, competition with immobilised ligand | 1 µM | 79%
N[C@H]1CCN(c2nccc(-c3cnn4ncccc34)n2)C1 | binding | 1 µM | 100%
CSc1cccnc1N1CCN(Cc2nc3ccccc3[nH]2)CC1 | cell-free assay, competition with immobilised ligand | 1 µM | 77%
Cc1cnc(Nc2ccc(C(=O)N3CCC(N4CCCC4)CC3)cc2)nc1-c1cc2ccccc2s1 | binding, competition with immobilised ligand | 1 µM | 26%
CN(C)C(=O)Cn1cc(-c2nc(C3(c4ccc(-c5cnc(N)nc5)cc4)CC3)no2)cn1 | cell-free assay, competition with immobilised ligand | 1 µM | 90%
c1cnn2ncc(-c3ccnc(N4CCC45COC5)n3)c2c1 | binding | 1 µM | 100%
COc1ncc2cc3ccccc3nc2c1C#N | cell-free assay, competition with immobilised ligand | 5 µM | 89%
CN(c1ccnc(CNc2nc(Nc3ccc4c(c3)CC(=O)N4)ncc2C(F)(F)F)n1)S(C)(=O)=O | cell-free assay, competition with immobilised ligand | 1 µM | 50%
CN(C)c1nccc(-c2cnc3ncccn23)n1 | binding | 1 µM | 100%
O=C(c1ccc(Nc2ncc(Cl)c(-c3ccc(Cl)s3)n2)cc1)N1CCC(N2CCCC2)CC1 | binding, competition with immobilised ligand | 1 µM | 45%
CCN1CCN(Cc2ccc(C(=O)Nc3ccc(C)c(Oc4ccc5c(c4)CC(=O)N5)c3)cc2C(F)(F)F)CC1 | binding, competition with immobilised ligand | 1 µM | 100%
COc1cnc(Nc2cccc(S(N)(=O)=O)c2)nc1N1CCN(c2ccccc2)C(=O)C1 | binding, competition with immobilised ligand | 1 µM | 100%
Cn1nc(C(=O)NCc2ccc(C(=O)O)cc2)cc1-c1ccc2[nH]ccc2c1 | cell-free assay, competition with immobilised ligand | 0.1 µM | 64%
C[C@H]1CCN(c2nccc(-c3cnn4ncccc34)n2)C1 | binding | 1 µM | 100%
